pIC50: −log10 of the molar value.
Assays:
Human alphaherpesvirus 1 = experiment: Inhibitory activity against herpes simplex virus type-1 cultures was determined by ELISA assay; assay type: functional, organism-based
In short: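 BSC-1 cells, 10000 per well in MEM(E) with 10% calf serum, incubated overnight at 37 °C. Drug added in quadruplicate with HSV-1 (KOS) at 100 pfu/well and incubated 3 days at 37 °C. Plates blocked, probed with HRP-conjugated rabbit anti-HSV-1 and developed with TMB; reaction stopped with H2SO4 and read at 450/570 nm. Percent absorbance reduction versus virus-only wells, IC50 by regression.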

Human betaherpesvirus 5 = experiment: Concentration required to inhibit plaque formation in human cytomegalovirus cultures was determined; assay type: functional, organism-based
In short: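 HFF monolayers infected with about 100 pfu/cm² of HCMV Towne strain (plaque-purified P₀). After adsorption, compound (10 mg/mL DMSO stock, diluted in medium) added at four to eight concentrations in duplicate wells. After 7–10 days at 37 °C, cells fixed and stained with crystal violet and plaques counted microscopically. Percent plaque reduction versus drug-free wells, IC50 by regression against log concentration.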

KB = experiment: Concentration required to inhibit KB cell line growth was determined by crystal violet staining method; assay type: functional, cell-based; conditions: Homo sapiens
In short: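 KB cells, 3000–5000 per well, incubated overnight at 37 °C, then compound added at six to eight concentrations in quadruplicate. Grown 48 h at 37 °C under CO2 (two population doublings), fixed in 95% ethanol, stained with 0.1% crystal violet, dye eluted with acidified ethanol, absorbance 570 nm. IC50 taken from linear regression of percent inhibition against log concentration.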

HFF = experiment: Concentration required to inhibit stationary human HFF cell line growth was determined by microscopy examination; assay type: functional, cell-based
In short: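 Toxicity judged by microscopic inspection of uninfected stationary HFF cells in the HCMV plaque assay, scored at the time plaques were counted. Results come from duplicate experiments. IC50 from linear regression of percent inhibition against log concentration.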

| Compound | pIC50 (Human alphaherpesvirus 1) | pIC50 (Human betaherpesvirus 5) | pIC50 (KB) | pIC50 (HFF) |
| --- | --- | --- | --- | --- |
| OCCOCn1c(Br)nc(Br)c1Br | < 4.00 | < 4.00 | < 4.00 | < 4.00 |
| OCC1OC(n2c(Br)nc(Br)c2Br)[C@@H](O)C1O (some centres not stated) | < 4.00 | 4.49 | 4.05 | < 4.00 |
| OC[C@H]1O[C@@H](n2cnc3cc(Cl)c(Cl)cc32)[C@@H](O)[C@H]1O | 4.52 | 4.38 | 4.44 | 4.62 |
| OC[C@H]1O[C@@H](n2c(Br)nc(Br)c2Br)[C@H](O)[C@@H]1O | 4.22 | 4.52 | 4.19 | 4.00 |
| OC[C@H]1OC(n2cnc(Cl)c2Cl)[C@H](O)[C@@H]1O (some centres not stated) | < 4.00 | < 4.00 | < 4.00 | < 4.00 |
| OC[C@H]1O[C@@H](n2c(Br)nc(Cl)c2Cl)[C@H](O)[C@H]1O | < 4.00 | < 4.00 | < 4.00 | < 4.00 |
| OCC(CO)OCn1c(Cl)nc(Cl)c1Cl | 4.52 | < 4.00 | 4.60 | < 4.00 |
| OC[C@H]1O[C@@H](n2c(Br)nc(Cl)c2Cl)[C@H](O)[C@@H]1O | < 4.00 | < 4.00 | < 4.00 | < 4.00 |
| OC[C@H]1OC(n2c(Cl)nc3nc4cc(Cl)c(Cl)cc4cc32)[C@H](O)[C@@H]1O (some centres not stated) | 4.15 | 5.70 |  |  |
| OC[C@H]1O[C@@H](n2c(Cl)nc(Cl)c2Cl)[C@H](O)[C@H]1O | 4.30 | < 4.00 | < 4.00 | < 4.00 |
| OCCOCn1c(Br)nc(Cl)c1Cl | < 4.00 | < 4.00 | < 4.00 | < 4.00 |
| OCC(CO)OCn1c(Br)nc(Br)c1Br | < 4.00 | < 4.00 | < 4.00 | < 4.00 |
| OC[C@H]1OC(n2c(Cl)nc3cc4cc(Cl)c(Cl)cc4cc32)[C@H](O)[C@@H]1O (some centres not stated) |  | 5.70 |  |  |
| OCCOCn1c(Cl)nc(Cl)c1Cl | 4.46 | < 4.00 | 4.60 | 4.35 |
| OCC1OC(n2c(Br)nc(Cl)c2Cl)[C@@H](O)C1O (some centres not stated) | < 4.00 | < 4.00 | < 4.00 | < 4.00 |
| OC[C@H]1O[C@@H](n2c(Cl)nc(Cl)c2Cl)[C@H](O)[C@@H]1O | < 4.00 | < 4.00 | < 4.00 | < 4.00 |
| Clc1nc(Cl)c(Cl)[nH]1 |  | 4.52 |  | 4.12 |
| OC[C@H]1OC(n2cnc(Br)c2Br)[C@H](O)[C@@H]1O (some centres not stated) | < 4.00 | < 4.00 | < 4.00 | < 4.00 |
| OC[C@H]1O[C@@H](n2c(Br)nc(Br)c2Br)[C@H](O)[C@H]1O | < 4.00 | < 4.00 | < 4.00 | < 4.00 |
| OC[C@H]1O[C@@H](n2c(Br)nc3cc(Cl)c(Cl)cc32)[C@H](O)[C@@H]1O |  | 6.15 | < 4.00 |  |
| OCC(CO)OCn1c(Br)nc(Cl)c1Cl | < 4.00 | < 4.00 | < 4.00 | < 4.00 |
| OC[C@H]1OC(n2c(Cl)nc3cc4cc(Cl)c(Cl)cc4nc32)[C@H](O)[C@@H]1O (some centres not stated) | 4.05 | 4.74 |  |  |
| Clc1nc(Br)[nH]c1Cl |  | 4.39 |  | < 4.00 |
| OC[C@H]1O[C@@H](n2c(Cl)nc3cc(Cl)c(Cl)cc32)[C@H](O)[C@@H]1O |  |  | < 4.00 |  |
| Brc1nc(Br)c(Br)[nH]1 |  | 4.43 |  | 4.12 |

From ChEMBL document CHEMBL1138812, “Synthesis and antiviral evaluation of polyhalogenated imidazole nucleosides: dimensional analogues of 2,5,6-trichloro-1-(beta-D-ribofuranosyl)benzimidazole” (J Med Chem, 2004)
